iPSC survival up: enhancers of human iPSC single-cell survival; hiPSC single-cell survival, ATPlite luminescence; 100% = ROCK inhibitor wells, 0% = DMSO; survival enhancement, % at 20 µM; 360,000 tested, 0.044% active; in the data active = survival enhancement above about 18%;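 note: cells exposed to compounds for 16 hours before the ATP read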
Apaf-1 inh: blocks human Apaf-1 apoptosome activity. O14727. reconstituted apoptosome caspase-3 activity, DEVD-Rh110 fluorescence. inhibition, % at 20 µM. 330,000 tested, 0.71% active. AID 489030; active = inhibition of at least 40% at 20 µM
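detection = Rh110 fluorescence intensity | test system = biochemical Apaf-1 apoptosome reconstitution | also added = cytochrome c and DEVD-Rh110 substrate | schedule = 30 min plus 50 min, RT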
MPTP block: permeability transition pore inhibition | isolated mouse mitochondria, Ca2+ swelling absorbance, 30 min | inhibition, % at 10 µM | 360,000 tested, 1.4% active;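 active = inhibition of 50% or more, scaled per plate between neutral and stimulator controls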
beta cell repl: MIN6 beta-cell proliferation induction | MIN6 cells proliferation, ATPlite luminescence, 48 h; cells starved in 0.2% serum; 100% = growth in 10% serum | proliferation, % at 10 µM | 330,000 tested, 0.29% active;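 active = compounds whose signal lies at least 3.5 SD above the mean of all wells on their plate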
UBC13 inh: blocks human UBC13 polyubiquitin chain formation; 330,000 tested, 0.47% active; TR-FRET; P61088; inhibition, % at 20 µM; in the data active = inhibition above about 45%, passing the limit was not always enough
Exocytosis inh: lytic granule exocytosis inhibition | TALL-104 LAMP-1 surface exposure, flow cytometry; cells stimulated with thapsigargin and PMA | 360,000 tested, 0.66% active | AID 651702 | inhibition, % at 10 µM;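 active = inhibition above about 55%, limit read from the data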
Apaf-1 inh conf2: confirmation of Apaf-1 inhibitors; shares compounds with Apaf-1 inh; reconstituted apoptosome, caspase-3 DEVD-Rh110 fluorescence; inhibition, % at 20 µM; 1,800 tested, 25% active;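 active = mean inhibition of at least 40% at 20 µM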
Rh110 quench: interferes with Rh110 fluorescence, flagging false Apaf-1 inhibitors; Rh110 fluorescence interference, quenched caspase reaction; activation (fluorescence interference), % at 20 µM; 1,800 tested, under 10 active; shares compounds with Apaf-1 inh;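 active = signal rise of 40% or more at 20 µM, treated as a fluorescence artifact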
Apaf1 inh interf: Apaf-1 inhibitor counter-screen fluorescence artifact; shares compounds with Apaf-1 inh; fluorescence interference counterscreen, Apaf-1 assay format; IC50, µM; 460 tested, under 10 active; AID 588538; call rule not given here
Hits are given with their value; - = inactive; . = not tested or not shown. Only some compounds are listed: those with a hit (about 3% of all), similar ones and a draw of the others.

SMILES | iPSC survival up | Apaf-1 inh | MPTP block | beta cell repl | UBC13 inh | Exocytosis inh | Apaf-1 inh conf2 | Rh110 quench | others
CCCNC(=O)c1c(N)n(CC2CCCO2)c2nc3ccccc3nc12 (stereo not drawn) | - | 93 | - | - | - | - | 44 | - | Apaf1 inh interf=-
CCCCn1c(N)c(C(=O)NCc2cccs2)c2nc3ccccc3nc21 | - | 85 | - | - | - | - | - | -
COC(=O)C1=C(c2ccc(OC(F)(F)F)cc2)C[C@@H]2CC[C@H]1N2C(=O)NC1CCCCC1 | - | - | - | - | - | - | . | .
Cn1c(=O)[nH]c2nncnc2c1=O | - | 68 | - | - | - | - | 68 | - | Apaf1 inh interf=-
O=C(c1ccc2nc(-c3ccco3)c(-c3ccco3)nc2c1)N1CCC2(CC1)OCCO2 | - | 56 | - | - | - | - | - | -
CC(C)OC(=O)c1c(N)n(CC2CCCO2)c2nc3ccccc3nc12 (stereo not drawn) | - | 81 | - | - | - | - | - | -
Nc1c(C(=O)NCc2ccco2)c2nc3ccccc3nc2n1Cc1ccc(F)cc1 | - | 89 | - | - | - | - | - | -
CCCCNC(=O)c1c(N)n(Cc2ccc3c(c2)OCO3)c2nc3ccccc3nc12 | - | 95 | - | - | - | - | - | -
Nc1c(C(=O)NCCCc2ccccc2)c2nc3ccccc3nc2n1Cc1cccs1 | - | 84 | - | - | - | - | - | -
CC(C)CCn1c(N)c(C(=O)OCC2CCCO2)c2nc3ccccc3nc21 (stereo not drawn) | - | 41 | - | - | - | - | - | -
CC(C)Oc1ccc(CCN)cc1Cl | - | - | - | - | - | - | . | .
CN1C2CCC1C(C(=O)O)C(O)C2 (stereo not drawn) | - | - | - | - | - | - | . | .
COC(=O)c1nc(-c2ccc3c(n2)C(=O)C(N)=C(OC)C3=O)c(N)c(-c2ccc(OC)c(OC)c2O)c1C | - | 89 | - | - | - | - | 100 | - | Apaf1 inh interf=-
CC(C)OCCCNC(=O)c1c(N)n(CC2CCCO2)c2nc3ccccc3nc12 (stereo not drawn) | - | 94 | - | - | - | - | - | -
Nc1c(C(=O)OC2CCCCC2)c2nc3ccccc3nc2n1CC1CCCO1 (stereo not drawn) | - | - | - | - | - | - | . | .
CC(C)CCOC(=O)c1c(N)n(CC2CCCO2)c2nc3ccccc3nc12 (stereo not drawn) | - | - | - | - | - | - | . | .
COc1cc(C(c2c(C)[nH]n(-c3ccccc3)c2=O)c2c(C)[nH]n(-c3ccccc3)c2=O)cc(OC)c1OC | - | 92 | - | - | - | - | 62 | - | Apaf1 inh interf=-
CC(C)S(=O)(=O)N1Cc2ccccc2-n2nncc2C1 | - | . | - | . | . | - | . | .
CCn1nc(/C=C/c2ccccc2)nc2c(=O)n(C)c(=O)nc1-2 | - | 99 | - | - | - | 88 | 100 | - | Apaf1 inh interf=-
CN(c1ccccc1)P(=O)(N1CC1)N1CC1 | - | . | - | . | . | - | . | .
CC[C@@H](O)C[C@H]1CCC[C@@]2(C[C@@H]3OC(=O)/C=C/[C@@](C)(O)[C@@H](O)[C@H](C)[C@@H](O)[C@H](OC4CCC(N(C)C)C(C)O4)[C@@H](O)[C@](C)(O)CCCCC/C=C/[C@@H]4CC(C)(C)O[C@@]4(O)C[C@H](O2)[C@H]3C)O1 (stereo partly drawn) | - | . | - | . | . | - | . | .
COc1ccc(-c2ccc3c(c2)CN(C(=O)CCc2ccccc2)Cc2cnnn2-3)cc1 | - | . | - | . | . | - | . | .
CCCCCn1c(N)c(C(=O)NCc2cccs2)c2nc3ccccc3nc21 | . | 70 | . | - | - | . | 41 | - | Apaf1 inh interf=-
COc1cc2c(cc1OC)[C@H]1C(=O)c3ccc4c(c3O[C@H]1CO2)C[C@@H](C(C)(C)O)O4 | - | - | - | - | - | - | . | .
CC[n+]1c(/C=C/N(C)c2ccccc2)sc2ccc(Cl)cc21 | - | - | - | - | - | - | . | .
C[n+]1c(-c2ccccc2)sc2ccccc21 | - | - | - | - | - | - | . | .
